Source: ChEMBL document CHEMBL1128351, “A novel pyrrolidine analog of histamine as a potent, highly selective histamine H3 receptor agonist” (J Med Chem, 1995)
Active and inactive are the calls of the source. No cut-off for these calls is given here.

Experiments:
Histamine H3 receptor = Histamine H3 receptor (Cavia porcellus, UniProt Q9JI35); assay: Binding affinity against Histamine H3 receptor
Method in brief: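 H3 receptor binding Ki values are the mean of two independent experiments, with errors given as the range from the mean.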

Histamine H1 receptor = Histamine H1 receptor (Cavia porcellus, UniProt P31389); assay: Binding affinity against H1 receptor
Cavia porcellus [1] = assay: Effective dose was tested in vivo for 50% inhibition by an electrically induced CNS hypertension model after iv administration.; assay type: functional
Method in brief: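 H3 agonist activity was measured in a CNS hypertension model with intravenous dosing. Values are ED50 in mg/kg, or % of the activity of the reference H3 agonist at 0.3 mg/kg.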

Cavia porcellus [2] = assay: Effective dose was tested in vivo for 50% inhibition by an H1 histamine-mediated bronchospasm in guinea pig; assay type: functional; conditions: Bronchiole
[3] = target: Histamine H3 receptor (Cavia porcellus) (UniProt Q9JI35); conditions: Ileum, 1 uM
Cavia porcellus [4] = assay: Effective dose was tested in vivo for 50% inhibition by an H1 histamine-mediated bronchospasm after iv administration in guinea pig; assay type: functional; conditions: Bronchiole
Method in brief: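 Given intravenously and measured in an H1 histamine-mediated bronchospasm model. Value is expressed as ED50 in mg/kg.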

[5] = target: Histamine H3 receptor (Cavia porcellus) (UniProt Q9JI35); conditions: Ileum
[6] = target: Histamine H1 receptor (Cavia porcellus) (UniProt P31389); conditions: Ileum
[7] = target: Histamine H1 receptor (Cavia porcellus) (UniProt P31389); conditions: Ileum, 10 uM

Chain of Histamine H1 receptor (P31389 whole entry): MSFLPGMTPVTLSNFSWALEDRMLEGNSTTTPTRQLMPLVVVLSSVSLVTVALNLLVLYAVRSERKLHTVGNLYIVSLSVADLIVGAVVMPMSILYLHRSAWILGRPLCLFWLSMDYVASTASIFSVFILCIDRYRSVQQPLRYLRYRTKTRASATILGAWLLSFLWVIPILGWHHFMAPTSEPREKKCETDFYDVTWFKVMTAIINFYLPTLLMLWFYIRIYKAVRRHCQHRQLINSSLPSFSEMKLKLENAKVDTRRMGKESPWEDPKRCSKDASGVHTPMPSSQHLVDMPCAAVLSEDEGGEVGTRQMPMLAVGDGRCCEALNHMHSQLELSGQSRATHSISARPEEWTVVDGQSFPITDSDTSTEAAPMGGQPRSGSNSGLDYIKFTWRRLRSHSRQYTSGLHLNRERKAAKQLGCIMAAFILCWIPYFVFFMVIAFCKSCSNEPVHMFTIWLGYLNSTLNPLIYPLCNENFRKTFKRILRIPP
Chain of Histamine H3 receptor (Cavia porcellus) (Q9JI35 whole entry): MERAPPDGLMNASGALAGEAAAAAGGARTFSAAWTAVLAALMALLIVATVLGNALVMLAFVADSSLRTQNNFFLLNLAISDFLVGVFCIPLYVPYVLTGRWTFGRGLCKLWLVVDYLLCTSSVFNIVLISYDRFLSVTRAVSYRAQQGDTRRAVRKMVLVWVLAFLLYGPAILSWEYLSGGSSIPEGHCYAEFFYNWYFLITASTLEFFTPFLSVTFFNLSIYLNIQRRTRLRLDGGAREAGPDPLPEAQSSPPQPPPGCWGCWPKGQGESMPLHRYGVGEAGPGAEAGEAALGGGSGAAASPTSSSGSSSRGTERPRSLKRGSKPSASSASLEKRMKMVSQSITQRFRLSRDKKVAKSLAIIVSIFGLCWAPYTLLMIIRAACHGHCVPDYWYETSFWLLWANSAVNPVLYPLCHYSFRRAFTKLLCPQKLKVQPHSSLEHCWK
Chain of Histamine H3 receptor (Q9JI35 whole entry): as above
Chain of Histamine H1 receptor (Cavia porcellus) (P31389 whole entry): as the sequence (P31389 whole entry) above

Row | Structure (SMILES) | Ki (Histamine H3 receptor) | Ki (Histamine H1 receptor) | also measured
1 | C[C@H]1NCC[C@@H]1c1c[nH]cn1 (racemic) | 0.0087 µM | – | –
2 | C[C@]1(N)CCCC[C@@H]1c1c[nH]cn1 (racemic) | > 2 µM | – | –
3 | C[C@H]1NCC[C@@H]1c1c[nH]cn1 [listing 1 of 2 here] | 0.0028 µM | > 10 µM | ED50 (Cavia porcellus [1]): 0.18 mg/kg; ED50 (Cavia porcellus [2]): > 100 mg/kg
4 | C[C@@]1(N)CCCC[C@@H]1c1cnc[nH]1 (racemic) | > 2 µM | – | –
5 | C[C@@H](N)[C@@H](C)c1c[nH]cn1 (racemic) | 0.011 µM | – | –
6 | C[C@@H]1NCC[C@H]1c1c[nH]cn1 | 0.033 µM | > 10 µM | pD2 [3]: inactive
7 | C[C@H](c1c[nH]cn1)[C@@H](C)N (racemic) | 0.0008 µM | – | –
8 | C[C@@H](N)Cc1c[nH]cn1 | 0.0015 µM | > 10 µM | ED50 (Cavia porcellus [4]): 1.7 mg/kg; pD2 [5]: 8.2; ED50 (Cavia porcellus [1]): 0.1 mg/kg; pD2 [6]: 5.4
9 | C[C@H]1NCC[C@@H]1c1c[nH]cn1 [listing 2 of 2 here] | – | – | pD2 [5]: 7.1; pD2 [7]: inactive
10 | N[C@H]1CCC[C@@H]1c1cnc[nH]1 (racemic) | 0.74 µM | – | –
